According to ChEMBL document CHEMBL2396611, “Synthesis and mechanism of hypoglycemic activity of benzothiazole derivatives” (J Med Chem, 2013):
Activity calls are given as the source filed them. No cut-off for these calls is given here.

Columns and labels:
L6 [1] = test: Activation of AMPKalpha in rat L6 cells assessed as phosphorylation at Thr172 at 15 uM after 4 hrs by Western blot analysis relative to control; assay type: cell-based
Procedure, shortened: (§1)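 L6 myotubes treated 4 h with increasing compound concentrations (5 to 150 μM) or DMSO. Whole-cell lysates immunoblotted for pThr172-AMPKα, AMPKα and α-tubulin; phosphorylation expressed relative to DMSO-treated control.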

Mus musculus [2] = test: Antidiabetic activity in KKAy mouse assessed as reduction of blood glucose level at 30 to 75 mg/kg, sc bid for 4 days measured on day 3 relative to control; assay type: functional; parameters: scale not given: the % may be the effect or the level left; settings: dose mg/kg 30-75; route subcutaneous
Procedure, shortened: (§2)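 Hyperglycemic KKAy mice injected s.c. twice daily for 4 days with compound at 30 or 75 mg/kg suspended in sesame oil; controls received sesame oil (150 µl). Blood glucose measured at the indicated times, with day-zero levels taken as 100%. n=10 per group, mean ± SEM, compared with oil-treated group.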

L6 [3] = test: Activation of AMPKalpha in rat L6 cells assessed as phosphorylation at Thr172 after 4 hrs by Western blot analysis; assay type: cell-based
[4] = molecular target: 5'-AMP-activated protein kinase catalytic subunit alpha-2 (Rattus norvegicus) (UniProt Q09137); test: Activation of AMPK in rat L6 cells assessed as increase of [3H]dGlc uptake at 25 uM after 5 hrs in presence of insulin; assay type: cell-based
Procedure, shortened: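 Myotubes in serum-free αMEM with 0.5% BSA and 23.0 mM D-glucose for 9 h. Compound 25 μM or DMSO (0.1% v/v) given for the last 5 h; insulin 100 nM for the last 20 min. [3H]dGlc uptake read as 5-min PBS pulse with 0.1 mmol/L dGlc; basal rate taken as 100%.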

L6 [5] = test: Increase of myc-tagged GLUT1 translocation in rat L6 cell plasma membrane at 25 uM after 30 mins to 5 hrs by colorimetric analysis; assay type: functional, cell-based
Procedure, shortened: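 L6 lines stably carrying GLUT4myc or GLUT1myc, treated 5 h with test agent or DMSO; insulin given for 30 min. Live myotubes incubated with rabbit anti-c-Myc (1:200), washed, fixed in 3% formaldehyde, then HRP anti-rabbit IgG (1:2000). Developed with OPD and read at 492 nm to give relative surface transporter abundance.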

[6] = molecular target: 5'-AMP-activated protein kinase catalytic subunit alpha-2 (Rattus norvegicus) (UniProt Q09137); test: Activation of AMPK in rat L6 cells assessed as increase of [3H]dGlc uptake at 25 uM up to 24 hrs; assay type: cell-based
Procedure, shortened: (§3)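 Fully differentiated L6 myotubes preincubated 24 h in αMEM with 2% FCS and 23.0 mmol/L D-glucose, then 4 h serum-free with 0.5% BSA. Compound or DMSO vehicle given for the indicated times or concentrations. Uptake read after 5 min at room temperature in PBS pH 7.4 with 0.1 mmol/L dGlc and 1.3 μCi/mL [3H]dGlc, by scintillation of SDS lysates. Zero-time basal rate set as 100%; n=6.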

L6 [7] = test: Effect on total GLUT4 expression in rat L6 cell lysate at 25 uM after 30 mins to 5 hrs by Western blot analysis; assay type: functional, cell-based
Procedure, shortened: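 Fully differentiated L6 myotubes, preconditioned in αMEM with 23.0 mM D-glucose; insulin exposure 30 min, test exposure 5 h. Whole-cell lysates made in Tris-HCl pH 7.5 buffer with phosphatase and protease inhibitors, 40 min at 4 °C. Protein measured by Bradford, 5-60 µg per lane. Western blot probed with rabbit polyclonal anti-GLUT1 or anti-GLUT4.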

[8] = molecular target: 5'-AMP-activated protein kinase catalytic subunit alpha-2 (Rattus norvegicus) (UniProt Q09137); test: Activation of AMPK in rat L6 cells assessed as AS-160 phosphorylation at Thr642 at 25 uM after 3 hrs by Western blot analysis relative to control; assay type: cell-based
Procedure, shortened: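 Fully differentiated L6 myotubes, preincubated 3 h with or without 5 μM Compound C. Test agents: compound at 25 μM for 3 h, sorbitol 250 mM for 40 min, AICAR 4 mM for 30 min. Whole-cell lysates probed by Western blot for pSer79-ACC, ACC, pThr642-AS-160, AS-160 and α-tubulin; band densities summarized, n=3, vs respective controls.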

L6 [9] = test: Activation of AMPKalpha in rat L6 cells assessed as phosphorylation at Thr172 at 25 uM after 4 hrs by Western blot analysis relative to control; assay type: cell-based; procedure, shortened: as §1
Mus musculus [10] = test: Antidiabetic activity in po dosed KKAy mouse assessed as reduction of blood glucose level; assay type: functional, organism-based
Cytochrome P450 2C9 = Cytochrome P450 2C9 (Homo sapiens, UniProt P11712); test: Inhibition of CYP2C9 (unknown origin) by luminescent based assay; assay type: ADME
[11] = molecular target: 5'-AMP-activated protein kinase catalytic subunit alpha-2 (Rattus norvegicus) (UniProt Q09137); test: Activation of AMPK in rat L6 cells assessed as increase of [3H]dGlc uptake at 10 to 200 uM; assay type: cell-based; settings: TDE = time-dependent effect; procedure, shortened: as §3
[12] = Half life in BALB/c mouse liver microsomes at 2 uM; assay type: ADME, Microsome
L6 [13] = test: Activation of AMPKalpha in rat L6 cells assessed as phosphorylation at Thr172 at 150 uM after 4 hrs by Western blot analysis relative to control; assay type: cell-based; procedure, shortened: as §1
[14] = molecular target: 5'-AMP-activated protein kinase catalytic subunit alpha-2 (Homo sapiens) (UniProt P54646); test: Activation of human recombinant AMPK at 20 uM after 30 mins relative to control
Procedure, shortened: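 Recombinant human full-length AMPK assayed with a commercial luminescent kit. Compound at 20 μM or DMSO vehicle (1% v/v) added to the reaction mix for 30 min at ambient temperature. Activity read by luminometer against a calibration curve; basal activity with DMSO set as 100%.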

Cytochrome P450 3A4 = Cytochrome P450 3A4 (Homo sapiens, UniProt P08684); test: Inhibition of CYP3A4 (unknown origin) by luminescent based assay; assay type: ADME
[15] = molecular target: 5'-AMP-activated protein kinase catalytic subunit alpha-2 (Rattus norvegicus) (UniProt Q09137); test: Activation of AMPK in rat L6 cells assessed as increase of [3H]dGlc uptake after 5 hrs; assay type: cell-based; procedure, shortened: as §3
Mus musculus [16] = test: Antidiabetic activity in KKAy mouse assessed as reduction of blood glucose level at 30 to 75 mg/kg, sc bid for 4 days measured on day 1 relative to control; assay type: functional; parameters: scale not given: the % may be the effect or the level left; settings: dose mg/kg 30-75; route subcutaneous; procedure, shortened: as §2
Cytochrome P450 2C19 = Cytochrome P450 2C19 (Homo sapiens, UniProt P33261); test: Inhibition of CYP2C19 (unknown origin) by luminescent based assay; assay type: ADME
L6 [17] = test: Activation of AMPKalpha in rat L6 cells assessed as phosphorylation at Thr172 at 150 uM after 4 hrs by Western blot analysis; assay type: cell-based; procedure, shortened: as §1
[18] = molecular target: 5'-AMP-activated protein kinase catalytic subunit alpha-2 (Rattus norvegicus) (UniProt Q09137); test: Activation of AMPK in rat L6 cells assessed as increase of [3H]dGlc uptake after 5 hrs in presence of Akt/PKB inhibitor 1,3-dihydro-1-(1-((4-(6-phenyl-1Himidazo[4,5-g]quinoxalin-7-yl)phenyl)methyl)-4-piperidinyl)-2H-benzimidazol-2-one trifluoroacetate salt hydrate; assay type: cell-based
Procedure, shortened: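 Myotubes treated with compound, insulin or vehicle in the absence or presence of 100 nM wortmannin or 100 nM Akt/PKB inhibitor, each added 30 min before compound or insulin. Compound C 5 μM was added 5 h before the uptake assay. Rate then measured by the standard 5-min [3H]dGlc uptake assay.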

Chain of 5'-AMP-activated protein kinase catalytic subunit alpha-2 (Rattus norvegicus) (Q09137 whole entry): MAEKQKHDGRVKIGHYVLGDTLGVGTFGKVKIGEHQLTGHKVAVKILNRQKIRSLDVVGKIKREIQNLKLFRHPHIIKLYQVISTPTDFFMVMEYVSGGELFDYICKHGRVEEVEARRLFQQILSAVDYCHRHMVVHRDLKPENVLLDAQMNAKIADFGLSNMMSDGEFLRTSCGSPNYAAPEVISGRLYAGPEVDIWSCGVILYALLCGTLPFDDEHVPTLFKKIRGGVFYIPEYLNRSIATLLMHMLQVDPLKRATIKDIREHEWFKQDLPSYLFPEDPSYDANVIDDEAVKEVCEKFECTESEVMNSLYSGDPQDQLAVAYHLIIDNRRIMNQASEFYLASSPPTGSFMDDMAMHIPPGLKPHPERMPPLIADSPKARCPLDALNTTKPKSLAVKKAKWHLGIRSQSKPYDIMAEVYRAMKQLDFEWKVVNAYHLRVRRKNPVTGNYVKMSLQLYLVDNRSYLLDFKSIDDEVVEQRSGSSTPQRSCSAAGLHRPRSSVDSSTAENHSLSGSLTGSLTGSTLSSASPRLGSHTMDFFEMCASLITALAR
Chain of Cytochrome P450 2C9 (P11712 whole entry): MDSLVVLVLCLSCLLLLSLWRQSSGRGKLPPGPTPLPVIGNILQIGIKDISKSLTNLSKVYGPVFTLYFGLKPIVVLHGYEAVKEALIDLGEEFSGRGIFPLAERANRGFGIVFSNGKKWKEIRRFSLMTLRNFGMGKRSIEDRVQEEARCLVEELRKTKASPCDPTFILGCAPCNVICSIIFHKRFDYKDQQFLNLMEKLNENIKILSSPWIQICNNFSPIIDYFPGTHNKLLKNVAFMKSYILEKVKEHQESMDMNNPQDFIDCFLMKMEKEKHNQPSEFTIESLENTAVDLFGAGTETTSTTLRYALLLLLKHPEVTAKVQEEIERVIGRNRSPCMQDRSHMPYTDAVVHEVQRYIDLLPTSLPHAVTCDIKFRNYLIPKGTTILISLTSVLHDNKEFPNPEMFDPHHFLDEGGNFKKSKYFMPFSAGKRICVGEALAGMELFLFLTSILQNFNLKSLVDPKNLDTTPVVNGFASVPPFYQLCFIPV
Chain of 5'-AMP-activated protein kinase catalytic subunit alpha-2 (Homo sapiens) (P54646 whole entry, looked up): as the sequence (Q09137 whole entry) above, with V114M, Q150H, I241V, T348S, M355S, V502F, S505T, N509S, A528V, A549T counted along it
Chain of Cytochrome P450 2C19 (P33261 whole entry): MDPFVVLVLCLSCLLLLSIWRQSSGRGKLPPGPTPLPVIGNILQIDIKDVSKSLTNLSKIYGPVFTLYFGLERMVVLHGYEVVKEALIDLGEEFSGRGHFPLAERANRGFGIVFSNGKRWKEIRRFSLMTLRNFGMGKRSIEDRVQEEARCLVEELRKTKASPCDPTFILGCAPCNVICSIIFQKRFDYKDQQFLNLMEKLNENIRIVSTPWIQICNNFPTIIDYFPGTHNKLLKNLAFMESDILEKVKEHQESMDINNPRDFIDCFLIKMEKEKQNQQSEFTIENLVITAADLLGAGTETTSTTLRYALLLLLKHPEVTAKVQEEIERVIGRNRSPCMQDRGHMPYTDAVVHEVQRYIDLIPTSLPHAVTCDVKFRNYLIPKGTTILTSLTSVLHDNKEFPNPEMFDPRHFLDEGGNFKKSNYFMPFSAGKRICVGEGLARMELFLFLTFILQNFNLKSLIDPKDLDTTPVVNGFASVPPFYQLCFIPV
Chain of Cytochrome P450 3A4 (P08684 whole entry): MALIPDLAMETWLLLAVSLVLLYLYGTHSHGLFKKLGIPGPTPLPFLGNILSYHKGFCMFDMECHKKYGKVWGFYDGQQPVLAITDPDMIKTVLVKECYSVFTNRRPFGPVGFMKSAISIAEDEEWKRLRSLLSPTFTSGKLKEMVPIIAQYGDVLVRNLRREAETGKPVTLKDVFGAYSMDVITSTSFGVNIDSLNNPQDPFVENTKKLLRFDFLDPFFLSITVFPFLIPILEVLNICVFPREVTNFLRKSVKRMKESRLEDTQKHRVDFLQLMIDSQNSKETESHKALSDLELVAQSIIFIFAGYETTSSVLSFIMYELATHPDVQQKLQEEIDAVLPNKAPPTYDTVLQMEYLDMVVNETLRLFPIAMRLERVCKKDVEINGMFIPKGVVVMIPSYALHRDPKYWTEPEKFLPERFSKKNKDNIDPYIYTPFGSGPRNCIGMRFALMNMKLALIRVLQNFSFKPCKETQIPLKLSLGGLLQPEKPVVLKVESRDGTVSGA

CCOc1ccc2nc(SCc3nc4ccccc4s3)sc2c1
fold change (FC) (L6 [1]): 5.5
Activity (Mus musculus [2]): 50%
Activity (L6 [3]): Dose-dependent effect
Activity [4]: Active
Activity (L6 [5]): inactive
Activity [6]: Active
Activity (L6 [7]): inactive
fold change (FC) [8]: 1.09
fold change (FC) (L6 [9]): 6.8
Activity (Mus musculus [10]): inactive
inhibition (INH) (Cytochrome P450 2C9): Not Active
Activity [11]: tde
half-life at 2 µM [12]: 2.4 min
fold change (FC) (L6 [13]): 7.6
fold change (FC) [14]: 4.3
inhibition (INH) (Cytochrome P450 3A4): 77.1%
Activity [15]: Dose-dependent effect
Activity (Mus musculus [16]): 30%
inhibition (INH) (Cytochrome P450 2C19): Not Active
fold change (FC) (L6 [17]): 7.6
Activity [18]: Active
